Assay results: ChEMBL document CHEMBL3091449, “Synthesis and antimicrobial profile of N-substituted imidazolium oximes and their monoquaternary salts against multidrug resistant bacteria” (2013)

Tests used:
Pseudomonas aeruginosa [1] = test: Ratio of gentamicin MIC to compound MIC for Pseudomonas aeruginosa FNSST 982; type: functional
Staphylococcus aureus [2] = test: Antibacterial activity against Staphylococcus aureus ATCC 25923 assessed as diameter of zone of inhibition at 250 ug/disc after 24 hrs by disc diffusion method; type: functional; conditions: ATCC 25923, 24 h, read-out: DIZ
Outline: (§1)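 Bacteria were grown overnight at 37 °C in TSB to about 10^6 cfu/mL, and 100 µL was spread on Mueller Hinton agar. Sterile 6 mm discs were each loaded with 25 µL of a 10 mg/mL stock in 96% ethanol, giving 250 µg/disc. Ethanol served as the negative control. Plates were incubated 24 h at 37 °C. Inhibition zone diameter was measured including the disc, in triplicate, as mean ± SE.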

Clostridium perfringens [3] = test: Antibacterial activity against Clostridium perfringens FNSST 4999 after 18 to 24 hrs by two-fold broth microdilution assay; type: functional
Outline: (§2)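 CLSI two-fold broth microdilution. Compounds dissolved in DMSO, 10 mg/mL stock, serially diluted to 400–0.09 µg/mL in Mueller Hinton broth. Wells inoculated with 10^6 CFU/mL bacteria and incubated 18–24 h at 37 °C. 0.2 mg/mL INT added for 30 min. MIC taken as the lowest concentration with no visible growth or pink colour. Triplicate.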

Klebsiella pneumoniae [4] = test: Antibacterial activity against Klebsiella pneumoniae FNSST 011 assessed as diameter of zone of inhibition at 250 ug/disc after 24 hrs by disc diffusion method; type: functional; conditions: FNSST 011, 24 h, read-out: DIZ; outline: as §1
Enterococcus faecalis [5] = test: Antibacterial activity against Enterococcus faecalis ATCC 29212 assessed as diameter of zone of inhibition at 250 ug/disc after 24 hrs by disc diffusion method; type: functional; conditions: ATCC 29212, 24 h, read-out: DIZ; outline: as §1
Escherichia coli [6] = test: Ratio of gentamicin MIC to compound MIC for Escherichia coli FNSST 982; type: functional
Pseudomonas aeruginosa [7] = test: Antibacterial activity against Pseudomonas aeruginosa FNSST 982 after 18 to 24 hrs by two-fold broth microdilution assay; type: functional
Outline: (§3)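 CLSI two-fold broth microdilution was used. Compounds were dissolved in DMSO, brought to 10 mg/mL in medium, then serially diluted in Mueller Hinton broth over 400–0.09 µg/mL. Overnight MHB cultures were diluted to 10^6 CFU/mL, and 10 µL was added per well. Plates were incubated 18–24 h at 37 °C, then 0.2 mg/mL INT was added for 30 min at 37 °C. MIC was the lowest concentration with no visible growth or pink colour, triplicate.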

Candida albicans = test: Antifungal activity against Candida albicans ATCC 10231 assessed as diameter of zone of inhibition at 250 ug/disc after 48 hrs by disc diffusion method; type: functional; conditions: ATCC 10231, 48 h, read-out: DIZ
Outline: (§4)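 Fungi were grown overnight at 30 °C in Sabouraud dextrose broth to 10^4 cfu/mL, and 100 µL was spread on Sabouraud dextrose agar. 6 mm discs carried 250 µg (25 µL of a 10 mg/mL stock in 96% ethanol), with ethanol as the negative control. Incubation was at 30 °C for 48 h (yeast) or 72 h (molds). Zone diameter was read including the disc, in triplicate, mean ± SE.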

Klebsiella pneumoniae [8] = test: Antibacterial activity against Klebsiella pneumoniae FNSST 011 after 18 to 24 hrs by two-fold broth microdilution assay; type: functional; outline: as §3
Aeromonas hydrophila [9] = test: Antibacterial activity against Aeromonas hydrophila FNSST 014 assessed as diameter of zone of inhibition at 250 ug/disc after 24 hrs by disc diffusion method; type: functional; conditions: FNSST 014, 24 h, read-out: DIZ; outline: as §1
Aeromonas hydrophila [10] = test: Antibacterial activity against Aeromonas hydrophila FNSST 014 after 18 to 24 hrs by two-fold broth microdilution assay; type: functional; outline: as §3
Escherichia coli [11] = test: Antibacterial activity against Escherichia coli FNSST 982 assessed as diameter of zone of inhibition at 250 ug/disc after 24 hrs by disc diffusion method; type: functional; conditions: FNSST 982, 24 h, read-out: DIZ; outline: as §1
Escherichia coli [12] = test: Antibacterial activity against Escherichia coli FNSST 982 after 18 to 24 hrs by two-fold broth microdilution assay; type: functional; outline: as §3
Pseudomonas aeruginosa [13] = test: Antibacterial activity against Pseudomonas aeruginosa FNSST 982 assessed as diameter of zone of inhibition at 250 ug/disc after 24 hrs by disc diffusion method; type: functional; conditions: FNSST 982, 24 h, read-out: DIZ; outline: as §1
Enterococcus faecalis [14] = test: Antibacterial activity against Enterococcus faecalis ATCC 29212 after 18 to 24 hrs by two-fold broth microdilution assay; type: functional; outline: as §3
Staphylococcus aureus [15] = test: Antibacterial activity against Staphylococcus aureus ATCC 25923 after 18 to 24 hrs by two-fold broth microdilution assay; type: functional; outline: as §3
Pseudomonas aeruginosa [16] = test: Ratio of cefotaxime MIC to compound MIC for Pseudomonas aeruginosa FNSST 982; type: functional
Talaromyces funiculosus = test: Antifungal activity against Penicillium funiculosum FNSST 3724 assessed as diameter of zone of inhibition at 250 ug/disc after 72 hrs by disc diffusion method; type: functional; conditions: FNSST 3724, 72 h, read-out: DIZ; outline: as §4
Bacillus cereus [17] = test: Antibacterial activity against Bacillus cereus ATCC 11778 after 18 to 24 hrs by two-fold broth microdilution assay; type: functional; outline: as §3
Aspergillus fumigatus = test: Antifungal activity against Aspergillus fumigatus FNSST 3833 assessed as diameter of zone of inhibition at 250 ug/disc after 72 hrs by disc diffusion method; type: functional; conditions: FNSST 3833, 72 h, read-out: DIZ; outline: as §4
Clostridium perfringens [18] = test: Antibacterial activity against Clostridium perfringens FNSST 4999 assessed as diameter of zone of inhibition at 250 ug/disc after 24 hrs by disc diffusion method; type: functional; conditions: FNSST 4999, 24 h, read-out: DIZ
Outline: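 Disc diffusion per CLSI: 100 µL of 10^6 cfu/mL bacterial suspension spread on Mueller Hinton agar. 6 mm discs loaded with 25 µL of 10 mg/mL compound stock in 96% ethanol (250 µg/disc); ethanol as negative control. Incubated 24 h at 37 °C. Inhibition zone diameter measured in mm including the disc, triplicate, reported as mean ± SE.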

Bacillus cereus [19] = test: Antibacterial activity against Bacillus cereus ATCC 11778 assessed as diameter of zone of inhibition at 250 ug/disc after 24 hrs by disc diffusion method; type: functional; conditions: ATCC 11778, 24 h, read-out: DIZ; outline: as §1
[20] = system: Stenotrophomonas maltophilia; test: Antibacterial activity against […] expressing Stenotrophomonas maltophilia isolate 125 after 18 to 24 hrs by two-fold broth microdilution assay; type: functional; outline: as §3
Bacillus cereus [21] = test: Antibacterial activity against Bacillus cereus ATCC 11778 assessed as diameter of zone of inhibition at 15 ug/disc after 24 hrs by disc diffusion method; type: functional, organism-based
Outline: (§5)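 Gentamicin 15 µg disc run as positive control in CLSI disc diffusion. Lawn of 100 µL of 10^6 cfu/mL bacteria on Mueller Hinton agar, incubated 24 h at 37 °C. Zone diameter measured in mm including the 6 mm disc, triplicate, mean ± SE.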

Escherichia coli [22] = test: Antibacterial activity against […] expressing Escherichia coli isolate 235 after 18 to 24 hrs by two-fold broth microdilution assay; type: functional; outline: as §2
Enterococcus faecalis [23] = test: Antibacterial activity against Enterococcus faecalis ATCC 29212 assessed as diameter of zone of inhibition at 15 ug/disc after 24 hrs by disc diffusion method; type: functional, organism-based; outline: as §5
Aeromonas caviae [24] = test: Antibacterial activity against […] expressing Aeromonas caviae isolate 258 after 18 to 24 hrs by two-fold broth microdilution assay; type: functional; outline: as §3
Enterobacter cloacae [25] = test: Antibacterial activity against TEM-1/CTX-M-15 expressing Enterobacter cloacae isolate 62 after 18 to 24 hrs by two-fold broth microdilution assay; type: functional
Acinetobacter baumannii = test: Antibacterial activity against SIM-1 expressing Acinetobacter baumannii isolate 170 after 18 to 24 hrs by two-fold broth microdilution assay; type: functional; outline: as §2
Escherichia coli [26] = test: Antibacterial activity against Escherichia coli FNSST 982 assessed as diameter of zone of inhibition at 15 ug/disc after 24 hrs by disc diffusion method; type: functional, organism-based; outline: as §5
Escherichia coli [27] = test: Antibacterial activity against TEM-1/SHV-12 expressing Escherichia coli isolate 237 after 18 to 24 hrs by two-fold broth microdilution assay; type: functional; outline: as §2
Aeromonas hydrophila [28] = test: Antibacterial activity against TEM-1/SHV-12 expressing Aeromonas hydrophila isolate 268 after 18 to 24 hrs by two-fold broth microdilution assay; type: functional; outline: as §3
Pseudomonas aeruginosa [29] = test: Antibacterial activity against Pseudomonas aeruginosa FNSST 982 assessed as diameter of zone of inhibition at 15 ug/disc after 24 hrs by disc diffusion method; type: functional, organism-based; outline: as §5
Pseudomonas aeruginosa [30] = test: Antibacterial activity against GIM-1 expressing Pseudomonas aeruginosa isolate 197 after 18 to 24 hrs by two-fold broth microdilution assay; type: functional; outline: as §3
Klebsiella pneumoniae [31] = test: Antibacterial activity against Klebsiella pneumoniae FNSST 011 assessed as diameter of zone of inhibition at 15 ug/disc after 24 hrs by disc diffusion method; type: functional, organism-based; outline: as §5
Kluyvera intermedia = test: Antibacterial activity against TEM-1/SHV-12/[…] expressing Enterobacter intermedius isolate 243 after 18 to 24 hrs by two-fold broth microdilution assay; type: functional; outline: as §3
Aeromonas hydrophila [32] = test: Antibacterial activity against Aeromonas hydrophila FNSST 014 assessed as diameter of zone of inhibition at 15 ug/disc after 24 hrs by disc diffusion method; type: functional, organism-based; outline: as §5
Staphylococcus aureus [33] = test: Antibacterial activity against Staphylococcus aureus ATCC 25923 assessed as diameter of zone of inhibition at 15 ug/disc after 24 hrs by disc diffusion method; type: functional, organism-based; outline: as §5
Klebsiella pneumoniae [34] = test: Antibacterial activity against TEM-1/SHV-12 expressing Klebsiella pneumoniae isolate 303 after 18 to 24 hrs by two-fold broth microdilution assay; type: functional; outline: as §3
Aeromonas caviae [35] = test: Antibacterial activity against TEM-1/CTX-M-15 expressing Aeromonas caviae isolate 260 after 18 to 24 hrs by two-fold broth microdilution assay; type: functional; outline: as §3
Escherichia coli [36] = test: Antibacterial activity against […] expressing Escherichia coli isolate 4024 after 18 to 24 hrs by two-fold broth microdilution assay; type: functional; outline: as §2
Clostridium perfringens [37] = test: Antibacterial activity against Clostridium perfringens FNSST 4999 assessed as diameter of zone of inhibition at 15 ug/disc after 24 hrs by disc diffusion method; type: functional, organism-based; outline: as §5
Enterobacter cloacae [38] = test: Antibacterial activity against CTX-15 expressing Enterobacter cloacae isolate 51 after 18 to 24 hrs by two-fold broth microdilution assay; type: functional
Enterobacter cloacae [39] = test: Antibacterial activity against TEM-1/SHV-12 expressing Enterobacter cloacae isolate 306 after 18 to 24 hrs by two-fold broth microdilution assay; type: functional

## Cc1ccc(-[n+]2ccn(Cc3ccccc3)c2/C=N/O)cc1.[Br-]
Pseudomonas aeruginosa [1]
  Ratio: 450
Staphylococcus aureus [2]
  zone of inhibition at 250 µg/disc: 18.4 mm
Clostridium perfringens [3]
  MIC: 25 mg/L
Klebsiella pneumoniae [4]
  zone of inhibition at 250 µg/disc: 16.3 mm
Enterococcus faecalis [5]
  zone of inhibition at 250 µg/disc: 14.5 mm
Escherichia coli [6]
  Ratio: 2.5
Pseudomonas aeruginosa [7]
  MIC: 0.14 mg/L
Candida albicans
  zone of inhibition at 250 µg/disc: 20.8 mm
Klebsiella pneumoniae [8]
  MIC: 12.5 mg/L
Aeromonas hydrophila [9]
  zone of inhibition at 250 µg/disc: 16.6 mm
Aeromonas hydrophila [10]
  MIC: 12.5 mg/L
Escherichia coli [11]
  zone of inhibition at 250 µg/disc: 17.7 mm
Escherichia coli [12]
  MIC: 3.12 mg/L
Pseudomonas aeruginosa [13]
  zone of inhibition at 250 µg/disc: 20.6 mm
Enterococcus faecalis [14]
  MIC: 25 mg/L
Staphylococcus aureus [15]
  MIC: 6.25 mg/L
Pseudomonas aeruginosa [16]
  Ratio: 115
Talaromyces funiculosus
  zone of inhibition at 250 µg/disc: 18.4 mm
Bacillus cereus [17]
  MIC: 12.5 mg/L
Aspergillus fumigatus
  zone of inhibition at 250 µg/disc: 20.3 mm
Clostridium perfringens [18]
  zone of inhibition at 250 µg/disc: 20.7 mm
Bacillus cereus [19]
  zone of inhibition at 250 µg/disc: 12.2 mm

## GENTAMICIN
[20]
  MIC: 2 mg/L
Clostridium perfringens [3]
  MIC: 0.5 mg/L
Bacillus cereus [21]
  inhibition zone (IZ): 18.2 mm
Escherichia coli [22]
  MIC: 16 mg/L
Enterococcus faecalis [23]
  inhibition zone (IZ): 14.6 mm
Aeromonas caviae [24]
  MIC: 12.8 mg/L
Pseudomonas aeruginosa [7]
  MIC: 64 mg/L
Enterobacter cloacae [25]
  MIC: 4 mg/L
Acinetobacter baumannii
  MIC: 16 mg/L
Escherichia coli [26]
  inhibition zone (IZ): 11.5 mm
Escherichia coli [27]
  MIC: 8 mg/L
Aeromonas hydrophila [28]
  MIC: 4 mg/L
Pseudomonas aeruginosa [29]
  inhibition zone (IZ): 9.2 mm
Pseudomonas aeruginosa [30]
  MIC: > 8 mg/L
Klebsiella pneumoniae [8]
  MIC: 8 mg/L
Klebsiella pneumoniae [31]
  inhibition zone (IZ): 18.2 mm
Kluyvera intermedia
  MIC: 2 mg/L
Aeromonas hydrophila [32]
  inhibition zone (IZ): 12.6 mm
Staphylococcus aureus [33]
  inhibition zone (IZ): 23.9 mm
Klebsiella pneumoniae [34]
  MIC: 32 mg/L
Aeromonas hydrophila [10]
  MIC: 8 mg/L
Escherichia coli [12]
  MIC: 32 mg/L
Aeromonas caviae [35]
  MIC: 32 mg/L
Enterococcus faecalis [14]
  MIC: 4 mg/L
Staphylococcus aureus [15]
  MIC: 1 mg/L
Bacillus cereus [17]
  MIC: 4 mg/L
Escherichia coli [36]
  MIC: 64 mg/L
Clostridium perfringens [37]
  inhibition zone (IZ): 21.7 mm
Enterobacter cloacae [38]
  MIC: 128 mg/L
Enterobacter cloacae [39]
  MIC: 256 mg/L
